Reference: ChEMBL document CHEMBL4049426, “Identification of the Clinical Candidate (R)-(1-(4-Fluorophenyl)-6-((1-methyl-1H-pyrazol-4-yl)sulfonyl)-4,4a,5,6,7,8-hexahydro-1H-pyrazolo[3,4-g]isoquinolin-4a-yl)(4-(trifluoromethyl)pyridin-2-yl)methanone (CORT125134): A Selective Glucocorticoid Receptor (GR) Antagonist” (J Med Chem, 2017)

Tests used:
[1] = Cmax in Sprague-Dawley CD-1 rat plasma at 3 mg/kg, po administered as cassette dose via gavage measured up to 24 hrs by LC/MS analysis; format: ADME, organism-based; parameters: dose 3 mg/kg, route oral
Method in brief: (§1)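 Three male Sprague Dawley CD-1 rats (220-250g) with jugular vein catheters; three test compounds plus a reference dosed together by oral gavage, 3mg/kg each, in DMSO:0.5% methylcellulose 10:90 (0.6mg/mL per compound), 5mL/kg. Plasma sampled pre-dose and at 0.25, 0.5, 1, 2, 4, 6, 8, 24 h; LC/MS.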

Glucocorticoid receptor [2] = molecular target: T1, Glucocorticoid receptor (Homo sapiens, UniProt P04150); experiment: Displacement of fluormone GS Red from human glucocorticoid receptor after 4 hrs by fluorescence polarization assay
T1 sequence (P04150 whole entry): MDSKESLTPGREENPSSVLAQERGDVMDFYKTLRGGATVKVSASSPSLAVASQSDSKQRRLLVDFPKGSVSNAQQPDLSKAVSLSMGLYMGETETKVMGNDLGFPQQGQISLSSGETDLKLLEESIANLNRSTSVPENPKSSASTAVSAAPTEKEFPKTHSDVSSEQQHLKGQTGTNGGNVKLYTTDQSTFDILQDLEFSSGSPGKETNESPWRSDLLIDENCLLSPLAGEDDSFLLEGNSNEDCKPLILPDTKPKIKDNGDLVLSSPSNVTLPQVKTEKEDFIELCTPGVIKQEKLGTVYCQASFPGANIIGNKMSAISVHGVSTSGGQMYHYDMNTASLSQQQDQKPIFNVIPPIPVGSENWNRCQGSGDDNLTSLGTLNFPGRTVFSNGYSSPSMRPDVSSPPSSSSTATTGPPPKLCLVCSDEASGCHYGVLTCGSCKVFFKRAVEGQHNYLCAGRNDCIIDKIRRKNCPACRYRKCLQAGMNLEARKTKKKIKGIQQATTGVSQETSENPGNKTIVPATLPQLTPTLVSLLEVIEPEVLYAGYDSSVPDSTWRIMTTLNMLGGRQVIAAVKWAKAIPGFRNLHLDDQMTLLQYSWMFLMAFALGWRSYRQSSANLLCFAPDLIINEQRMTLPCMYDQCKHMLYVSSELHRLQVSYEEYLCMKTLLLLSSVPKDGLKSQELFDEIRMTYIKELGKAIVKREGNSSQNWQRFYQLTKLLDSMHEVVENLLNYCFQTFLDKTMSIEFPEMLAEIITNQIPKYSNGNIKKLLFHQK

Glucocorticoid receptor [3] = molecular target: T1, Glucocorticoid receptor; experiment: Antagonist activity at glucocorticoid receptor in human HepG2 cells assessed as inhibition of dexamethasone-induced tyrosine amino transferase activity preincubated for 30 mins followed by dexamethasone addition measured after 20 hrs; format: cell-based
[4] = AUC in Sprague-Dawley CD-1 rat plasma at 3 mg/kg, po administered as cassette dose via gavage measured up to 24 hrs by LC/MS analysis; format: ADME, organism-based; parameters: time < 24 hr, dose 3 mg/kg, route oral; method in brief: as §1
[5] = AUC in Sprague-Dawley CD-1 rat plasma at 5 mg/kg, po administered through gavage measured up to 24 hrs by LC/MS analysis; format: ADME, organism-based; parameters: dose 5 mg/kg, time < 24 hr, route oral
Method in brief: (§2)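 Jugular-catheterized male Sprague Dawley CD-1 rats (220-250g). Oral arm: five rats, 5mg/kg gavage, 1mg/mL in DMSO:0.5% methylcellulose 10:90, 5mL/kg, sampled pre-dose and 0.25-24 h. i.v. arm: three rats, 1mg/kg, 0.5mg/mL in DMSO:PEG400:propylene glycol 10:45:45, sampled pre-dose and 0.08-24 h. Plasma by LC/MS.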

[6] = Oral bioavailability in Sprague-Dawley CD-1 rat plasma at 5 mg/kg administered through gavage measured up to 24 hrs by LC/MS analysis; format: ADME, organism-based; method in brief: as §2
[7] = Cmax in Sprague-Dawley CD-1 rat plasma at 5 mg/kg, po administered through gavage measured up to 24 hrs by LC/MS analysis; format: ADME, organism-based; parameters: dose 5 mg/kg, route oral; method in brief: as §2
[8] = AUC in monkey plasma at 20 mg/kg, po measured up to 24 hrs by LC/MS analysis; format: ADME, organism-based, Macaca mulatta; parameters: dose 20 mg/kg, time < 24 hr, route oral; settings: rhesus monkey
Method in brief: (§3)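 Monkey i.v./p.o. study: oral 20mg/kg in 10% DMSO, 0.1% Tween 80, 0.5% hydroxypropylmethylcellulose in water; i.v. dose 1mg/kg.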

[9] = Oral bioavailability in monkey plasma at 20 mg/kg measured up to 24 hrs by LC/MS analysis; format: ADME, organism-based, Macaca mulatta; settings: rhesus monkey; method in brief: as §3
[10] = Cmax in monkey plasma at 20 mg/kg, po measured up to 24 hrs by LC/MS analysis; format: ADME, organism-based, Macaca mulatta; parameters: dose 20 mg/kg, route oral; settings: rhesus monkey; method in brief: as §3

Row | Structure (SMILES) | Cmax [1] [ng/mL] | Ki (Glucocorticoid receptor [2]) [nM] | Ki (Glucocorticoid receptor [3]) [nM] | AUC at 24 h [4] [ng·h/mL] | also measured
1 | Cc1ccnc(C(=O)[C@]23Cc4cnn(-c5ccc(F)cc5)c4C=C2CCN(S(=O)(=O)c2cccc(C#N)c2)C3)c1 | 70 | 0.15 | 4.5 | 217 | –
2 | O=C(c1nccs1)[C@]12Cc3cnn(-c4ccc(F)cc4)c3C=C1CCN(S(=O)(=O)c1cccc(C(F)(F)F)c1)C2 | 103 | 0.48 | 17 | 446 | –
3 | Cc1cccc(S(=O)(=O)N2CCC3=Cc4c(cnn4-c4ccc(F)cc4)C[C@]3(C(=O)c3ccccn3)C2)c1 | 31 | – | – | 83 | –
4 | Cn1ccc(S(=O)(=O)N2CCC3=Cc4c(cnn4-c4ccc(F)cc4)C[C@]3(C(=O)c3cc(C(F)(F)F)ccn3)C2)n1 | 291 | – | 6.6 | 863 | AUC at 24 h [5]: 986 ng·h/mL; bioavailability [6]: 68%; Cmax [7]: 510 ng/mL
5 | Cn1ncc(S(=O)(=O)N2CCC3=Cc4c(cnn4-c4ccc(F)cc4)C[C@]3(C(=O)c3cc(C(F)(F)F)ccn3)C2)n1 [NENOCORILANT] | 255 | – | 3.1 | 860 | –
6 | CCn1cc(S(=O)(=O)N2CCC3=Cc4c(cnn4-c4ccc(F)cc4)C[C@]3(C(=O)c3cc(C(F)(F)F)ccn3)C2)cn1 | 126 | – | 4.6 | 701 | –
7 | Cn1ncc(S(=O)(=O)N2CC[C@H]3Cc4c(cnn4-c4ccc(F)cc4)C[C@]3(C(=O)c3cc(C(F)(F)F)ccn3)C2)n1 [EXICORILANT] | – | – | 12 | – | AUC at 24 h [5]: 9420 ng·h/mL; bioavailability [6]: 100%; Cmax [7]: 1260 ng/mL
8 | Cc1n[nH]c(C)c1S(=O)(=O)N1CCC2=Cc3c(cnn3-c3ccc(F)cc3)C[C@]2(C(=O)c2cc(C(F)(F)F)ccn2)C1 | – | – | 69 | – | –
9 | CCc1ccnc(C(=O)[C@]23Cc4cnn(-c5ccc(F)cc5)c4C=C2CCN(S(=O)(=O)c2cccc(C#N)c2)C3)c1 | – | 0.19 | 1.7 | – | –
10 | O=C(c1ccccn1)[C@]12Cc3cnn(-c4ccc(F)cc4)c3C=C1CCN(S(=O)(=O)c1cc(F)cc(F)c1)C2 | 72 | 0.12 | 9.2 | 143 | –
11 | O=C(c1cc(C(F)(F)F)ccn1)[C@]12Cc3cnn(-c4ccc(F)cc4)c3C=C1CCN(S(=O)(=O)c1cn[nH]c1)C2 | – | – | 7.6 | – | –
12 | Cc1cnc(C(=O)[C@]23Cc4cnn(-c5ccc(F)cc5)c4C=C2CCN(S(=O)(=O)c2ccc(F)c(F)c2)C3)s1 | 30 | 1.3 | 7.4 | 135 | –
13 | O=C(c1ccccn1)[C@]12Cc3cnn(-c4ccc(F)cc4)c3C=C1CCN(S(=O)(=O)c1ccc(C(F)(F)F)cc1)C2 [DAZUCORILANT] | – | – | 12 | – | –
14 | Cc1ccc(C(=O)[C@]23Cc4cnn(-c5ccc(F)cc5)c4C=C2CCN(S(=O)(=O)c2cccc(C)c2)C3)nc1 | – | 0.14 | 7.5 | – | –
15 | Cn1ccc(S(=O)(=O)N2CC[C@H]3Cc4c(cnn4-c4ccc(F)cc4)C[C@]3(C(=O)c3cc(C(F)(F)F)ccn3)C2)n1 | – | – | 24 | – | –
16 | Cc1cnc(C(=O)[C@]23Cc4cnn(-c5ccc(F)cc5)c4C=C2CCN(S(=O)(=O)c2cccc(C(F)(F)F)c2)C3)s1 | – | 0.29 | 10 | – | –
17 | O=C(c1ccccn1)[C@]12Cc3cnn(-c4ccc(F)cc4)c3C[C@@H]1CCN(S(=O)(=O)c1cccc(C(F)(F)F)c1)C2 | – | – | 44 | – | –
18 | CCn1nccc1S(=O)(=O)N1CCC2=Cc3c(cnn3-c3ccc(F)cc3)C[C@]2(C(=O)c2cc(C(F)(F)F)ccn2)C1 | – | – | 10 | – | AUC at 24 h [8]: 193 ng·h/mL; bioavailability [9]: 1.5%; AUC at 24 h [5]: 1530 ng·h/mL; bioavailability [6]: 52%; Cmax [10]: 20.8 ng/mL; Cmax [7]: 511 ng/mL
19 | Cc1cccc(S(=O)(=O)N2CCC3=Cc4c(cnn4-c4ccc(F)cc4)C[C@]3(C(=O)c3cccc(C)n3)C2)c1 | – | 0.2 | 14 | – | –
20 | Cn1cc(S(=O)(=O)N2CCC3=Cc4c(cnn4-c4ccc(F)cc4)C[C@]3(C(=O)c3ccccn3)C2)cn1 | 150 | – | 28 | 780 | –
